Source: PubChem (The Scripps Research Institute Molecular Screening Center)
Fh CTSL1 inh: counter-screen for PFM18AAP inhibitors: inhibitors of F. hepatica cathepsin L1; recombinant F. hepatica cathepsin L1, Z-Leu-Arg-MCA fluorescence; inhibition, % at 5.96 µM; 300,000 tested, 0.49% active; AID 1906;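 active = inhibition above the mean of all tested compounds plus 3 SD, set per screening campaign, cut at about 17% in these data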
GSTO1 counter: blocks human GSTO1 in RBBP9 counter-screen. recombinant GSTO1, activity-based probe fluorescence polarization. inhibition, % at 5.96 µM. 300,000 tested, 1.1% active. AID 1974;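 active = inhibition above the campaign mean inhibition plus 3 SD, cut at about 35% in these data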
Target sequence (P78417 whole entry, looked up): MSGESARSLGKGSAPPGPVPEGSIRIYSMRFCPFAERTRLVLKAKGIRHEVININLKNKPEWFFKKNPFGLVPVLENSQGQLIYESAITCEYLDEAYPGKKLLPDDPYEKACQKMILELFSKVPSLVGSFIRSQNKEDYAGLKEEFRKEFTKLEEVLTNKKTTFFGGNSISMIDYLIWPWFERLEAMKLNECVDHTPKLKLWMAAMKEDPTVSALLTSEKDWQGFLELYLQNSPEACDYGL
TDP2 absorb: TDP2 (human) inhibition, absorbance primary screen; O95551; recombinant TDP2, T5PNP hydrolysis, p-nitrophenol absorbance 415 nm; inhibition, % at 12.8 µM; 370,000 tested, 0.34% active;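 active = inhibition above the mean of all tested compounds plus 3 SD, set per campaign, cut at about 25% in these data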
Target sequence (O95551 whole entry, looked up): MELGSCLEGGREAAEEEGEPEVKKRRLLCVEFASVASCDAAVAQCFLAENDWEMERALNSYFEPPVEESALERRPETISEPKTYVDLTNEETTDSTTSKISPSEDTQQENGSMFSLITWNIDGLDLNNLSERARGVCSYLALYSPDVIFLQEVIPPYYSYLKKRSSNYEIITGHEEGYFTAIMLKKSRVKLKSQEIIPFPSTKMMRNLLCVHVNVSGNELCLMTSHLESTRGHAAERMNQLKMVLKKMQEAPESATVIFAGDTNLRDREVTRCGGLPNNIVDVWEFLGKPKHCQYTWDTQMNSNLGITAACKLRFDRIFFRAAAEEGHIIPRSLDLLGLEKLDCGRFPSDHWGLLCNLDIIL
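test system = human TDP2 enzyme | input = TDP2 enzyme at 120 nM final | medium = 50 mM Tris-HCl pH 7.5 with Mg2+, KCl, DTT, BSA | also added = T5PNP substrate, 5 mM | times = 2 h at 37 °C | technique = epi absorbance | benchmarks = high control without enzyme, low control DMSO plus TDP2 | replication = each compound tested once, singlicate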
PAD4 FP inh: inhibitors of human PAD4 | recombinant PAD4, RCA probe fluorescence polarization | inhibition, % at 6.36 µM | 330,000 tested, 0.41% active | AID 485272;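 active = percent inhibition above a cutoff equal to the mean of all tested compounds plus 3 SD, cut at about 15% in these data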
Hits are given with their value; . = inactive; / = not tested or not shown. Rows were chosen to be rich in hits. Some 1.4% of all compounds tested hit in one or more screens of this group.

SMILES	Fh CTSL1 inh	GSTO1 counter	TDP2 absorb	PAD4 FP inh
CC(C)OC(=O)CSc1nnc(-c2ccccn2)n1-c1ccccc1	.	37	.	.
NC(=O)C1CCN(c2ccnc(Cl)n2)CC1	/	/	.	/
CCOC(=O)Cc1nc(N2CCN(Cc3cccc4c3OCO4)CC2)c2c(C)c(C(=O)OCC)sc2n1	/	/	.	/
COc1ccc(C(=O)Nc2ccc(NC(=O)c3ccco3)cc2)cc1	.	.	.	.
Cc1nn(C(=O)CCC(=O)NCc2ccccc2Cl)c2ccccc12	19.5	.	.	.
O=C(O)C1OC(Oc2c(-c3ccc(O)c(O)c3)oc3cc(O)cc(O)c3c2=O)C(O)C(O)C1O (stereo unspecified)	.	.	/	.
O=C(NC(O)C(=O)c1ccccc1)c1ccc(F)cc1 (stereo unspecified)	18.3	.	.	.
C[C@@H]1/C=C/CC(=O)N[C@H](c2cccc(Br)c2)[C@H](C)/C=C/CC(=O)N[C@@H]1c1cccc(Br)c1	/	/	.	/
CC(C)[C@H](NC(=O)OCc1ccccc1)C(=O)NC(C=O)Cc1ccccc1 (stereo partly specified)	113	.	/	.
CC(C(=O)NNS(=O)(=O)c1cccc(C(F)(F)F)c1)n1nnc(N2CCOCC2)n1 (stereo unspecified)	59.2	.	.	.
COC(=O)[C@]1(C)N[C@H](CN(C)C(=O)Nc2ccc(F)cc2)[C@@H]2C(=O)N(C)C(=O)[C@@H]21	/	/	.	.
COC(=O)c1cc(C(C)c2ccccc2O)n2ccccc12 (stereo unspecified)	/	/	.	/
Cc1ccccc1-c1nnc(SCCOc2ccc3c(C)cc(=O)oc3c2)o1	.	36	.	.
CCN(C(=O)COC(=O)CCC(=O)c1ccc(Cl)cc1)c1c(N)n(Cc2ccccc2)c(=O)[nH]c1=O	/	/	.	/
COC(=O)CCCC1=CC2=CC(=O)C(C)(OC(=O)c3cnc4ccccc4n3)C(=O)C2=CO1 (stereo unspecified)	.	37.7	/	32.0
CCOC(=O)Nc1cccc(OCC(=O)Nc2ccccc2OCC)c1	29.7	.	.	.
Cc1ccc(C(=O)Oc2oc(-c3ccco3)nc2C=Nc2ccc(Cl)cc2)cc1	21.4	.	.	.
CCS(=O)(=O)NCCc1csc(-c2ccccc2)n1	.	.	.	.
Cc1nc2ccccc2n1/N=C/c1ccc([N+](=O)[O-])s1	.	46.6	.	.
O=C(OCc1ccccc1)c1ccccc1	.	.	.	.
O=C1CC(N2CCC(c3nc4ccccc4s3)CC2)C(=O)N1Cc1ccccc1 (stereo unspecified)	.	.	.	.
Nc1cccc2cc(S(=O)(=O)O)ccc12	/	/	27.0	/
COc1ccc(-c2nc(CCl)cs2)cc1OC	.	.	.	.
CC(C)CN1C(=O)[C@@]2(CC(=O)N(C)C2c2ccccc2)c2cc(-n3cc(CN(C)C)nn3)ccc21 (stereo partly specified)	/	/	.	/
COc1ccc(-c2nc(N)ncc2-c2csc(C)n2)c(O)c1	.	.	.	.
SMILES	Fh CTSL1 inh	GSTO1 counter	TDP2 absorb	PAD4 FP inh
O=C(CN(c1cccc([N+](=O)[O-])c1)S(=O)(=O)c1ccccc1)N(Cc1ccccc1)Cc1ccccc1	17.5	.	.	.
C/C(=N\NC(N)=S)C1(C)CCCCC1	29.7	.	.	.
C[C@H](CO)N1C[C@H](C)[C@@H](CN(C)C(=O)Nc2ccnc(N3CCOCC3)c2)OCc2cn(nn2)CCCC1=O	/	/	.	/
Cc1nn(-c2ccc(Cl)cc2Cl)c(=O)c2ccccc12	.	.	.	.
COc1cccc(-c2cc3nc(-c4ccco4)cc(N4CCN(C(C)=O)CC4)n3n2)c1	/	/	.	/
COc1ccc(C(=O)c2no[n+]([O-])c2C(=O)c2ccc(OC)cc2)cc1	18.2	.	.	.
O=C1COc2ccc(C(=O)COC(=O)CNC(=O)C3CCCCC3)cc2N1	31	.	.	.
O=C(O)/C(=C\c1ccc(Cl)c([N+](=O)[O-])c1)c1ccc(S(=O)(=O)N2CCCC2)s1	/	/	.	.
O=C(Oc1oc(-c2ccco2)nc1C=Nc1ccccc1)c1ccco1	19.8	.	/	.
COc1ccc(CCNC(=O)C(NC(=O)OCc2ccccc2)C(C)C)cc1OC (stereo unspecified)	.	.	.	.
COCCn1c(-c2ccco2)csc1=Nc1cccnc1	.	.	/	.
COC(=O)[C@H](C(C)C)N1CCc2nnn(Cc3ccccc3)c2-c2cc(F)ccc2S1(=O)=O	/	/	.	/
OC(CNCc1ccccc1)COCc1ccc(Cl)cc1 (stereo unspecified)	.	.	.	.
Cc1cc2c(cc(C(=O)OC(C(=O)NCc3ccco3)C(C)C)n2C)o1 (stereo unspecified)	23.7	.	.	.
O=C1c2c(O)cccc2C(C2OC(CO)[C@@H](O)[C@H](O)[C@H]2O)c2cc(CO)cc(O)c21 (stereo partly specified)	/	/	.	.
CC1Cc2ccccc2N1C(=O)c1cnc2n(c1=O)CCS2 (stereo unspecified)	66	.	.	.
CC(C)C[C@H]1COc2cc(N3CCCC3)ccc2S(=O)(=O)N1C	/	/	.	/
C=CCN(Cc1ccc2c(c1)OCO2)C(C#CC1CC1)C(C)C (stereo unspecified)	/	/	.	/
CCCCCCCCN1C(=O)[C@H](CC(=O)N2CCCCC2)C[C@@]2(C(=O)OC)CCCCC=C12	/	/	.	/
CC1=C2NC(N)=[N+](Cc3ccc4c(c3)OCO4)CC2n2c(=O)n(-c3ccccc3)c(=O)n2C1 (stereo unspecified)	/	/	.	/
O=C(NCCO)OC1CC2CC1[C@H]1CCCCN1C2=O (stereo partly specified)	/	/	.	/
CNC(=O)COC(=O)c1ccc([N+](=O)[O-])cc1Cl	17.6	.	.	.
COc1ccc(-c2oc3c(c2C#CC2(O)CCCCC2)C(OC)CCC3)cc1 (stereo unspecified)	/	/	.	/
CC(=O)c1cc(-c2ccc(Cl)c(Cl)c2)c(=O)n2c1CCC2	/	/	.	/
O=C(O)[C@H](Cc1ccccc1)NC(=O)N1CCN(c2ccccc2)CC1	17	.	.	.
SMILES	Fh CTSL1 inh	GSTO1 counter	TDP2 absorb	PAD4 FP inh
COc1ccc(C2C(C(=O)Nc3ccc(C)c(C)c3)CCC(=O)N2c2ccc(OC)cc2)cc1 (stereo unspecified)	/	/	.	/
CN(C)c1ccc(/C=N/NC(N)=S)cc1[N+](=O)[O-]	19	.	.	.
Cc1c(C(O)(c2ccccc2)c2ccccc2)[n+]2ccccc2n1C	/	/	.	/
Cc1ccc(N2C(=O)c3ccccc3C2C(=O)c2cc(C)ccc2O)cc1 (stereo unspecified)	.	35.0	.	.
COc1cccc(C(=O)N2CCC(Oc3cccnc3)CC2)c1	/	/	.	/
COC(=O)c1cc2c(c3c4cc(C)ccc4n(C(=O)c4ccccc4)c13)C(=O)N(Cc1ccccc1)C2	/	/	.	/
C[C@@H]1CCN(C2CC2)S(=O)(=O)c2ccc(N3CCC[C@@H]3C)cc2O1	/	/	.	/
Cc1ccc(S(=O)(=O)c2nc(C)oc2NCc2ccccc2)cc1	35	.	/	.
O=C(NCc1ccco1)/C(=C/c1ccco1)NC(=O)c1ccc(Br)o1	16.9	.	.	.
COc1ccc(C(=O)COC(=O)CNC(=O)C2CCCCC2)c(OC)c1	35	.	.	.
COCCn1c(-c2cccs2)csc1=Nc1cccnc1	19	.	.	.
CCOC(=O)C1=C[C@@H](CC)N(S(=O)(=O)c2ccc(C)cc2)[C@H]1c1cccs1	/	/	.	/
CC(C)NC(=O)NC(=O)COC(=O)c1ccc([N+](=O)[O-])cc1Cl	.	.	.	.
COc1ccc(S[C@]2(C(=O)NCCCN(C)C)CC(=O)N[C@@H]2c2ccc(OC)cc2)cc1	/	/	.	/
